Activity data for two compounds are collected here from ChEMBL document CHEMBL1154352, “Toll-like receptor 7 selective synthetic oligoribonucleotide agonists: synthesis and structure-activity relationship studies” (J Med Chem, 2009).

Active and inactive are the calls of the source. The calls are words filed in the database; no cut-off is given here.

The species entered for one test is Homo sapiens. Nature of the test: Ratio of human TLR7 activity to human TLR8 activity. The procedure, abridged: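 TLR7/TLR8 ratio computed from fold NF-κB (SEAP reporter) activation in HEK293 cells stably expressing human TLR7 versus TLR8, compounds at 50 μg/mL, 18 h exposure; representative of three independent experiments.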
Test [1] concerns the target T1, Toll-like receptor 7 (Homo sapiens) (UniProt Q9NYK1).
T1 sequence (whole entry): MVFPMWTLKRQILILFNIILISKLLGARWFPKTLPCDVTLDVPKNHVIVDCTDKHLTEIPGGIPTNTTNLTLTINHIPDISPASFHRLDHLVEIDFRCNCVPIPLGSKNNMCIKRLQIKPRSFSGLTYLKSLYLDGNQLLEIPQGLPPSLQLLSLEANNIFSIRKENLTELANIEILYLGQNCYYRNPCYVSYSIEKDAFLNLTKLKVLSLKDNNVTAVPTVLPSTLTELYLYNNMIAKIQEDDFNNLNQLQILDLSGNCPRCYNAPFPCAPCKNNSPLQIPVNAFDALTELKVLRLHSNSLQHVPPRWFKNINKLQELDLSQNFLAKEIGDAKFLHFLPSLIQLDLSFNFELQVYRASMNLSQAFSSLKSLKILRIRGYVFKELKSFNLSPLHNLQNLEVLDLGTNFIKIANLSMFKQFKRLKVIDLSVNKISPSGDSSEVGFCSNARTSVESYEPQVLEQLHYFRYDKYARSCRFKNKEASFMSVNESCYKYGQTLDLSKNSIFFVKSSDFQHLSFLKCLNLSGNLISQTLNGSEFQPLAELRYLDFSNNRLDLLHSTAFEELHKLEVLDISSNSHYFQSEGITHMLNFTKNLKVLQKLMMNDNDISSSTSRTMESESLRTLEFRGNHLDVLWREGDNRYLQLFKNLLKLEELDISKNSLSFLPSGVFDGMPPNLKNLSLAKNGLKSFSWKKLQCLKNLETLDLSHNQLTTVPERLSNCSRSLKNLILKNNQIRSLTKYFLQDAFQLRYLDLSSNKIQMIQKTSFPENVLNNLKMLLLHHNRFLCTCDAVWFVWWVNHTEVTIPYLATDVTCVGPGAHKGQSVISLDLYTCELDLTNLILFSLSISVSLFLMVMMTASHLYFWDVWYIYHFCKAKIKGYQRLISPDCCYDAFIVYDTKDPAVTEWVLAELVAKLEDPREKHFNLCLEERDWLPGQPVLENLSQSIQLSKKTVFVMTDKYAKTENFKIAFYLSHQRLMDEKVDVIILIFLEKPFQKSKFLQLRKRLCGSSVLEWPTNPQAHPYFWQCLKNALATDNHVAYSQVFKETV
Nature of the test: Activation of human TLR7 expressed in HEK293XL assessed as induction of NF-kappaB activity by reporter gene assay. The procedure, abridged: (§1)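 HEK293 cells stably expressing human TLR7 or TLR8, transiently transfected with SEAP reporter plasmid; medium replaced, SIMRA compounds added, 18 h incubation. Supernatant SEAP measured by QuantiBlue; expressed as fold increase in NF-κB activity over PBS control. Tabulated data at 50 μg/mL, representative of three independent experiments.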
(In general: Reporter assays use an easily measured gene product as a stand-in for the process of interest.)

Test [2] has as its target T2, Toll-like receptor 8 (Homo sapiens) (UniProt Q9NR97).
T2 sequence (whole entry): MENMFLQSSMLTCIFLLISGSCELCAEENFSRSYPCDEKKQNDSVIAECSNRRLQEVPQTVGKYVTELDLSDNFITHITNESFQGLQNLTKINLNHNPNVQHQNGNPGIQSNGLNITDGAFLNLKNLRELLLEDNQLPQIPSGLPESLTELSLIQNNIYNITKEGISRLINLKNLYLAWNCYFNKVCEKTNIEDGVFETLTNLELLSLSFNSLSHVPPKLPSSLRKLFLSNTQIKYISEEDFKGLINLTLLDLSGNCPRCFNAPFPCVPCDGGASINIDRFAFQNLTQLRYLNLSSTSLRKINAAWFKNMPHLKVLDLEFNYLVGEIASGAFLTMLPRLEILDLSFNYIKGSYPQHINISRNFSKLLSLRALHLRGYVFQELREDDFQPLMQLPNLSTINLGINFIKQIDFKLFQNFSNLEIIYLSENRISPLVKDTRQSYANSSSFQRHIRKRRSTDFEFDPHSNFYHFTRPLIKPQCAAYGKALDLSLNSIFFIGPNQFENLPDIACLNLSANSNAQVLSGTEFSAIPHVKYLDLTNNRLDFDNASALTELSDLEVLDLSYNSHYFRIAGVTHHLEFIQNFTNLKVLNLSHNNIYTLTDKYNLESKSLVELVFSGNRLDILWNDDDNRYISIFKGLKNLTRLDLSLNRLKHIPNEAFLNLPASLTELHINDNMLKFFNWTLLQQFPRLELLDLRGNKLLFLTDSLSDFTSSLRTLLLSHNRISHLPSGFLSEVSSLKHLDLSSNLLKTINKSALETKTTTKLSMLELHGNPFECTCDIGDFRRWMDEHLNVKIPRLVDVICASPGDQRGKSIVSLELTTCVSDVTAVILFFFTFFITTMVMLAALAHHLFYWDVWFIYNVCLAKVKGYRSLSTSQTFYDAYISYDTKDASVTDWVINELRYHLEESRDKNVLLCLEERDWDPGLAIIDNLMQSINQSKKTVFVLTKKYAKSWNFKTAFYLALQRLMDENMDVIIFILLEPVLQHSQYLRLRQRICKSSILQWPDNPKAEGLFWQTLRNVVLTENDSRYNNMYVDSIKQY
Nature of the test: Activation of human TLR8 expressed in HEK293XL assessed as induction of NF-kappaB activity by reporter gene assay. The procedure, abridged:
as §1

With `Nc1ccn([C@@H]2O[C@H](COP(=O)(S)O[C@H]3[C@@H](O)[C@H](n4cnc5c(N)ncnc54)O[C@@H]3CO)[C@@H](OP(=O)(S)OC[C@H]3O[C@@H](n4ccc(=O)[nH]c4=O)[C@H](O)[C@@H]3OP(=O)(S)OC[C@H]3O[C@@H](n4ccc(=O)[nH]c4=O)[C@H](O)[C@@H]3OP(=O)(S)OC[C@H]3O[C@@H](n4ccc5c(=O)[nH]c(N)nc54)[C@H](O)[C@@H]3OP(=O)(S)OC[C@H]3O[C@@H](n4cnc5c(N)ncnc54)[C@H](O)[C@@H]3OP(=O)(S)OC[C@H]3O[C@@H](n4cnc5c(N)ncnc54)[C@H](O)[C@@H]3OP(=O)(S)OC[C@H]3O[C@@H](n4cnc5c(=O)[nH]c(N)nc54)[C@H](O)[C@@H]3OP(=O)(S)OC[C@H]3O[C@@H](n4ccc(N)nc4=O)[C@H](O)[C@@H]3OP(=O)(S)OC[C@H]3O[C@@H](n4ccc(=O)[nH]c4=O)[C@H](O)[C@@H]3OP(=O)(S)OC[C@H]3O[C@@H](n4ccc(=O)[nH]c4=O)[C@H](O)[C@@H]3OP(=O)(S)OCC(O)COP(=O)(S)O[C@H]3[C@@H](O)[C@H](n4ccc(=O)[nH]c4=O)O[C@@H]3COP(=O)(S)O[C@H]3[C@@H](O)[C@H](n4ccc(=O)[nH]c4=O)O[C@@H]3COP(=O)(S)O[C@H]3[C@@H](O)[C@H](n4ccc(N)nc4=O)O[C@@H]3COP(=O)(S)O[C@H]3[C@@H](O)[C@H](n4cnc5c(=O)[nH]c(N)nc54)O[C@@H]3COP(=O)(S)O[C@H]3[C@@H](O)[C@H](n4cnc5c(N)ncnc54)O[C@@H]3COP(=O)(S)O[C@H]3[C@@H](O)[C@H](n4cnc5c(N)ncnc54)O[C@@H]3COP(=O)(S)O[C@H]3[C@@H](O)[C@H](n4cnc5c(=O)[nH]c(N)nc54)O[C@@H]3COP(=O)(S)O[C@H]3[C@@H](O)[C@H](n4ccc(=O)[nH]c4=O)O[C@@H]3COP(=O)(S)O[C@H]3[C@@H](O)[C@H](n4ccc(=O)[nH]c4=O)O[C@@H]3COP(=O)(S)O[C@H]3[C@@H](O)[C@H](n4ccc(N)nc4=O)O[C@@H]3COP(=O)(S)O[C@H]3[C@@H](O)[C@H](n4cnc5c(N)ncnc54)O[C@@H]3CO)[C@H]2O)c(=O)n1` (stereo partly specified), in the test listed under Homo sapiens, the Activity entry was “Dose-dependent effect”. Further, the outcome in test [1] and in test [2] was inactive.

Consider `Nc1ccn([C@@H]2O[C@H](COP(=O)(S)O[C@H]3[C@@H](O)[C@H](n4cnc5c(N)ncnc54)O[C@@H]3CO)[C@@H](OP(=O)(S)OC[C@H]3O[C@@H](n4ccc(=O)[nH]c4=O)[C@H](O)[C@@H]3OP(=O)(S)OC[C@H]3O[C@@H](n4ccc(=O)[nH]c4=O)[C@H](O)[C@@H]3OP(=O)(S)OC[C@H]3O[C@@H](n4cnc5c(=O)[nH]c(N)nc54)[C@H](O)[C@@H]3OP(=O)(S)OC[C@H]3O[C@@H](n4cnc5c(N)ncnc54)[C@H](O)[C@@H]3OP(=O)(S)OC[C@H]3O[C@@H](n4ccc(N)nc4=O)[C@H](O)[C@@H]3OP(=O)(S)OC[C@H]3O[C@@H](n4cnc5c(=O)[nH]c(N)nc54)[C@H](O)[C@@H]3OP(=O)(S)OC[C@H]3O[C@@H](n4cnc5c(N)ncnc54)[C@H](O)[C@@H]3OP(=O)(S)OC[C@H]3O[C@@H](n4ccc(=O)[nH]c4=O)[C@H](O)[C@@H]3OP(=O)(S)OC[C@H]3O[C@@H](n4ccc(=O)[nH]c4=O)[C@H](O)[C@@H]3OP(=O)(S)OCC(O)COP(=O)(S)O[C@H]3[C@@H](O)[C@H](n4ccc(=O)[nH]c4=O)O[C@@H]3COP(=O)(S)O[C@H]3[C@@H](O)[C@H](n4ccc(=O)[nH]c4=O)O[C@@H]3COP(=O)(S)O[C@H]3[C@@H](O)[C@H](n4cnc5c(N)ncnc54)O[C@@H]3COP(=O)(S)O[C@H]3[C@@H](O)[C@H](n4cnc5c(=O)[nH]c(N)nc54)O[C@@H]3COP(=O)(S)O[C@H]3[C@@H](O)[C@H](n4ccc(N)nc4=O)O[C@@H]3COP(=O)(S)O[C@H]3[C@@H](O)[C@H](n4cnc5c(N)ncnc54)O[C@@H]3COP(=O)(S)O[C@H]3[C@@H](O)[C@H](n4cnc5c(=O)[nH]c(N)nc54)O[C@@H]3COP(=O)(S)O[C@H]3[C@@H](O)[C@H](n4ccc(=O)[nH]c4=O)O[C@@H]3COP(=O)(S)O[C@H]3[C@@H](O)[C@H](n4ccc(=O)[nH]c4=O)O[C@@H]3COP(=O)(S)O[C@H]3[C@@H](O)[C@H](n4ccc(N)nc4=O)O[C@@H]3COP(=O)(S)O[C@H]3[C@@H](O)[C@H](n4cnc5c(N)ncnc54)O[C@@H]3CO)[C@H]2O)c(=O)n1` (stereo partly specified), for which, in the test listed under Homo sapiens, the Activity entry was “Dose-dependent effect”. The outcome in test [1] and in test [2] was inactive.
